Data set [1] has as its system Mycobacterium tuberculosis. In words: Antitubercular activity against Mycobacterium tuberculosis H37Rv. In kind it is functional. The essentials:
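Mycobacterium tuberculosis strain H37Rv; minimum inhibitory concentration (MIC) taken as the lowest level needed to inhibit bacterial growth; isoniazid and pyrazinamide served as reference drugs.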

Data set [2] relates to Neisseria gonorrhoeae. In words: Antibacterial activity against Neisseria gonorrhoeae. In kind it is functional.
Data set [3] deals with Escherichia coli. As to the kind of experiment: Antibacterial activity against Escherichia coli. In kind it is functional.
For data set [4], the system named is Klebsiella pneumoniae. As to the kind of experiment: Antibacterial activity against Klebsiella pneumoniae. In kind it is functional.
In data set [5] the test system is Citrobacter braakii. In words: Antibacterial activity against Citrobacter braakii. The data set is classed as functional.
Data set [6] deals with Proteus vulgaris. As to the kind of experiment: Antibacterial activity against Proteus vulgaris. In kind it is functional.
For data set [7], the system named is Serratia marcescens. In words: Antibacterial activity against Serratia marcescens. In kind it is functional.
For data set [8], the system named is Shigella flexneri. As to the kind of experiment: Antibacterial activity against Shigella flexneri. In kind it is functional.
In data set [9] the test system is Pseudomonas aeruginosa. As to the kind of experiment: Antibacterial activity against Pseudomonas aeruginosa. In kind it is functional.
In data set [10] the test system is Staphylococcus aureus. In words: Antibacterial activity against Staphylococcus aureus. The data set is classed as functional.
The subject of data set [11] is Staphylococcus aureus. As to the kind of experiment: Antibacterial activity against methicillin resistant Staphylococcus aureus. The data set is classed as functional.
Data set [12] deals with Trichophyton rubrum. As to the kind of experiment: Antifungal activity against Trichophyton rubrum. In kind it is functional.
Data set [13] deals with Nannizzia gypsea. In words: Antifungal activity against Trichophyton gypseum. The data set is classed as functional.
Data set [14] has as its system Trichophyton tonsurans. In words: Antifungal activity against Trichophyton tonsurans. In kind it is functional.
The subject of data set [15] is Trichophyton violaceum. In words: Antifungal activity against Trichophyton violaceum. In kind it is functional.
In data set [16] the test system is Trichophyton interdigitale. As to the kind of experiment: Antifungal activity against Trichophyton mentagrophytes var. interdigitale. In kind it is functional.
The subject of data set [17] is Epidermophyton floccosum. In words: Antifungal activity against Epidermophyton floccosum. In kind it is functional.
The test system of data set [18] is Microsporum canis. In words: Antifungal activity against Microsporum canis. The data set is classed as functional.
Data set [19] deals with Candida albicans. As to the kind of experiment: Antifungal activity against Candida albicans. The data set is classed as functional.
Data set [20] is described as follows: Antioxidant activity assessed as trolox equivalent of ABTS radical scavenging activity measured after 1 hr by UV-vis spectrophotometric method. In kind it is functional. The essentials:
(§1)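 ABTS cation-radical decolorization was read spectrophotometrically as the fall in absorbance after 1 h. Trolox was the reference. TEAC was taken as the ratio of concentration-response slopes, test/Trolox, and IC50 was also derived. Data are mean ± SEM, n = 3.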

The subject of data set [21] is Rattus norvegicus. As to the kind of experiment: Analgesic activity in rat assessed as prolongation of latency period at 15 mg/kg, ip measured after 1 hr by hot-plate test relative to control. In kind it is functional. The essentials:
(§2)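 Hot-plate test in rats. Compounds were given by intraperitoneal injection. Latency was read at 1 h and, for some compounds, also at 2 h after dosing. Results are expressed as % prolongation of the latent period versus vehicle-treated control. Significance was given as p-values.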

Data set [22] concerns Rattus norvegicus. In words: Antiinflammatory activity in rat model of carrageenan-induced paw edema assessed as inhibition of hind paw swelling at 15 mg/kg, ip measured after 5 hrs. In kind it is functional, organism-based. On the technique in general: The carrageenan paw model is a standard test of acute inflammation.
Data set [23] concerns Streptococcus pyogenes. In words: Antibacterial activity against Streptococcus pyogenes. The data set is classed as functional.
Data set [24] in a line: Antioxidant activity assessed as AAPH scavenging activity by measuring residual fluorescence at 10 uM measured at 1 min interval for 30 mins by ORAC fluorescein assay relative to control. The data set is classed as functional. The essentials:
(§3)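 ORAC-FL assay with fluorescein as the probe and AAPH as the peroxyl radical generator. The loss of fluorescence over time was followed, and the result is given as % fluorescence restored at 10 and 50 µM. Each value is the mean of two independent experiments.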

The nature of data set [25]: Antioxidant activity assessed as AAPH scavenging activity by measuring residual fluorescence at 50 uM measured at 1 min interval for 30 mins by ORAC fluorescein assay relative to control. The data set is classed as functional. Summed up:
as §3

The test system of data set [26] is Erythrocyte. As to the kind of experiment: Antioxidant activity in human erythrocytes assessed as protection against AAPH-induced hemolysis at 50 uM preincubated for 20 mins followed by AAPH addition and measured after 2 hrs by spectrophotometric method relative to control. In kind it is functional. The note with it: time 140 min, 2.333 h. The essentials: (§4)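 Erythrocyte hemolysis assay with AAPH as the free-radical initiator, testing 50 and 400 µM. Results are expressed as relative protection of membranes against oxidative damage, each the mean of two independent experiments.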

Data set [27] deals with Erythrocyte. As to the kind of experiment: Antioxidant activity in human erythrocytes assessed as protection against AAPH-induced hemolysis at 400 uM preincubated for 20 mins followed by AAPH addition and measured after 2 hrs by spectrophotometric method relative to control. The data set is classed as functional. The following applies: time 140 min, 2.333 h. Summed up:
as §4

The test system of data set [28] is HeLa. As to the kind of experiment: Cytotoxicity against human HeLa cells. The data set is classed as functional, cell-based.
In data set [29] the test system is NHDF. In words: Cytotoxicity against HDF cells. In kind it is cell-based, Homo sapiens. The note with it: Homo sapiens, NHDF; read-out: IC50.
Data set [30] is described as follows: Selectivity index, ratio of IC50 for HDF cells to IC50 for human HeLa cells. The data set is classed as toxicity. The following applies: HDF cells versus HeLa cells, read-out: Ratio IC50.
In data set [31] the test system is Rattus norvegicus. In words: Antiinflammatory activity in rat model of carrageenan-induced paw edema assessed as inhibition of hind paw swelling at 15 mg/kg, ip measured after 1 hr relative to control. In kind it is functional.
Data set [32] concerns Rattus norvegicus. In words: Antiinflammatory activity in rat model of carrageenan-induced paw edema assessed as inhibition of hind paw swelling at 15 mg/kg, ip measured after 3 hrs relative to control. The data set is classed as functional.
The nature of data set [33]: Antioxidant activity assessed as ABTS radical scavenging activity measured after 1 hr by UV-vis spectrophotometric method. The data set is classed as functional. Summed up:
as §1

In data set [34] the test system is Rattus norvegicus. In words: Analgesic activity in rat assessed as prolongation of latency period at 15 mg/kg, ip measured after 2 hrs by hot-plate test relative to control. The data set is classed as functional. Summed up: as §2
In general terms: Hot-plate and tail-flick tests time the reaction to a heat stimulus.

The nature of data set [35]: Acute toxicity in mouse at 150 mg/kg, ip administered as single dose. The data set is classed as organism-based. The note with it: in vivo. The essentials:
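Mice, single intraperitoneal dose, following OECD Guideline for testing of chemicals; three mice per dose level; doses tested 10–300 mg/kg. Read-out is the number of survivors out of 3, used to estimate the expected LD50 range.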

In brackets after ≈: the same amount, converted by molar mass. Activity calls are given as the source filed them. No cut-off for these calls is given here.

A word on the MIC: it is the lowest concentration that inhibits growth of the organism. What is called IC50 is the concentration needed to halve the response being measured. Broadly, the inhibition in vivo is the relative decrease from the control value, in per cent.

In the case of `Cn1nc(C(F)(F)F)c(N=O)c1-c1ccco1`, the MIC was 12.5 µg/mL (≈ 51 µM) in data set [1]; 125 µg/mL (≈ 510 µM) in data set [2]; over 500 µg/mL in data set [3]; over 500 µg/mL in data set [4]; over 500 µg/mL in data set [5]; over 500 µg/mL in data set [6]. Further, the MIC in data set [7] was over 500 µg/mL; in data set [8] it was over 500 µg/mL; in data set [9], over 500 µg/mL; in data set [10], 15.6 µg/mL (≈ 63.6 µM); in [11], 31.2 µg/mL (≈ 127 µM); in data set [12], 12.5 µg/mL (≈ 51 µM). Also, the minimum inhibitory concentration (MIC) came to 50 µg/mL (≈ 204 µM) in data set [13]; 12.5 µg/mL (≈ 51 µM) in data set [14]; 6.25 µg/mL (≈ 25.5 µM) in [15]; 25 µg/mL (≈ 102 µM) in data set [16]; 12.5 µg/mL (≈ 51 µM) in data set [17]; 12.5 µg/mL (≈ 51 µM) in [18]. Further, the MIC result in data set [19] is “inactive”. The Activity in data set [20] was 0.02 equiv. In data set [21], the result was inactive. Further, in [22], the result was Active.

Regarding `O=Nc1c(C(F)(F)F)n[nH]c1-c1ccccc1`, the MIC was determined as 0.36 µg/mL (≈ 1.49 µM) in data set [1]; 62.5 µg/mL (≈ 259 µM) in data set [2]; 62.5 µg/mL (≈ 259 µM) in data set [3]; 62.5 µg/mL (≈ 259 µM) in data set [4]; 62.5 µg/mL (≈ 259 µM) in data set [5]; 31.2 µg/mL (≈ 129 µM) in [6]. Moreover, the MIC in data set [7] turned out to be 62.5 µg/mL (≈ 259 µM); in [8] it was 31.2 µg/mL (≈ 129 µM); in data set [9], 125 µg/mL (≈ 518 µM); in data set [23] it was 7.8 µg/mL (≈ 32.3 µM); in [10], 31.2 µg/mL (≈ 129 µM); in data set [11], 62.5 µg/mL (≈ 259 µM). Also, the minimal inhibitory concentration (MIC) in [12], in data set [13], in [14], in data set [15], in data set [16] and in data set [17] was over 200 µg/mL throughout. In addition, the MIC in [18] was over 200 µg/mL; in [19], 100 µg/mL (≈ 415 µM). In addition, the result in data set [20] was inactive. Further, the Activity in data set [24] was -80.4%; in [25] it was -119%; in data set [28], “Dose-dependent effect”; in data set [21], 51.7%. Also, the entries for the “fold change (FC)” value in data set [26] and in [27] were 0.99 and 1.05, respectively. Moreover, the half-inhibitory concentration (IC50) in [28] (Homo sapiens, HeLa, read-out: IC50) was found to be 1.86 µM; in [29], 1.42 µM. Further, the selectivity ratio in [30] was 0.76. Moreover, the inhibition entry in [31] is “inactive”. In addition, in [32], the inhibition in vivo at 15 mg/kg came to 32%. Moreover, the outcome in data set [22] was Active.

For the compound `O/N=C1\C(c2ccccc2)=NN(c2ccccc2)C1(O)C(F)(F)F` (configuration not stated), the MIC in data set [2] was 31.2 µg/mL (≈ 93.1 µM); in data set [3], over 250 µg/mL; in data set [4], over 250 µg/mL; in data set [5] it was over 250 µg/mL; in data set [6] it was over 250 µg/mL; in [7], over 250 µg/mL. Further, the MIC in data set [8] is over 250 µg/mL; in [9] it was over 250 µg/mL; in data set [23], over 250 µg/mL; in data set [10] it was 31.2 µg/mL (≈ 93.1 µM); in data set [11], 31.2 µg/mL (≈ 93.1 µM); in data set [12], 25 µg/mL (≈ 74.6 µM). Further, the MIC in data set [13] was found to be 100 µg/mL (≈ 298 µM); in data set [14] it was 50 µg/mL (≈ 149 µM); in data set [15], 100 µg/mL (≈ 298 µM); in data set [16], 100 µg/mL (≈ 298 µM); in data set [17] it was 100 µg/mL (≈ 298 µM); in [18], 100 µg/mL (≈ 298 µM). The MIC in data set [19] was 50 µg/mL (≈ 149 µM). In data set [20], the Activity came out at 0.44 equiv. Moreover, in data set [33], the concentration for half-maximal inhibition (IC50) turned out to be 48.6 µM. Further, the result in data set [22] was Active.

On to `Cc1ccc(-c2[nH]nc(C(F)(F)F)c2N=O)cc1`, for which the Activity in data set [20] was 0.02 equiv; in data set [24] it was -60%; in data set [25], -99.8%; in data set [35], “Non-Toxic”. Also, the “fold change (FC)” value in [26] and in data set [27] was 1.03 throughout. Also, the outcome in [21] and in [34] was inactive. Besides, the outcome in data set [22] was Active.

For `Nc1c(C(F)(F)F)n[nH]c1-c1ccccc1`, in data set [33], the IC50 was 14.1 µM. Moreover, the “fold change (FC)” value in data set [26] was found to be 1.1; in data set [27], 0.02. For the same compound, the Activity in data set [21] is 56.7%; in data set [34] it was 66.7%; in data set [35], “Non-Toxic”.

The values above are taken from ChEMBL document CHEMBL4765448, “Multiple biological active 4-aminopyrazoles containing trifluoromethyl and their 4-nitroso-precursors: Synthesis and evaluation” (Eur J Med Chem, 2020).
